This is a sample that favours compounds with a hit; in the whole collection about 4.9% have one here.
APP 5'UTR act: activators of APP 5'UTR luciferase reporter, primary screen, SH-SY5Y cells. SH-SY5Y APP 5'UTR luciferase reporter, luminescence; zero percent = DMSO vehicle wells. activation, % at 2 µM. 1% of 190,000 active. AID 1276, 2008;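 active means activation above a set limit, based on mean plus 3 SD of controls, cut at about 140% in these data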
STAT3 inh: IL-6 driven STAT3 reporter inhibitors, primary screen, U3A cells, luciferase, luminescence, MLSCN library; AID 862, 2007; IL-6 STAT3-luciferase reporter; host cell line lacks STAT1; inhibition, % at 5.5 µM; 0.89% of 190,000 active;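 active means inhibition above the mean inhibition across all screened compounds plus 3 SD, cut at about 44% in these data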;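 further: 0% = DMSO only wells and 100% = 100 µM nifuroxazide control wells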
NF-kB expr up: activators of NF-kB expression in neurons, primary screen, cell-based, HTS. AID 1239, 2008. fold change at 12.5 µM. 1.6% of 190,000 active. human neuronal cells, NF-kB reporter expression; stronger effect = higher value; in the data active means fold change above about 3.3
STAT1 inh: STAT1 signaling inhibitors, primary screen, cell-based, HTS, luciferase reporter | NIH 3T3 STAT1-luciferase reporter, IFN-gamma, luminescence | inhibition, % at 5.5 µM | 0.35% of 200,000 active;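 active means inhibition above a set limit, the mean inhibition across all tested compounds plus 3 SD, cut at about 34% in these data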;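 further: 0% = IFN-gamma with DMSO and 100% = IFN-gamma with 300 µM nifuroxazide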
STAT3 activator: IL-6 driven STAT3 reporter potentiators, primary screen, U3A cells, luciferase, luminescence, MLSCN library; 0.91% of 190,000 active; AID 871, 2007; activation (% of control), % at 5.6 µM; IL-6 STAT3-luciferase reporter; 100% = signal with IL-6 EC80 alone;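 active means activation above the screen-wide mean of compound activation plus 3 SD, cut at about 130% in these data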;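 further: 0% = background luminescence of wells with medium and substrate only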
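Material: STAT1-lacking human U3A cells, STAT3 luciferase reporter | Benchmarks: IL-6-only wells as 100% reference | Probe or stimulus: IL-6 (33 ng/mL) | Timing: Compound 1 h, then IL-6 6 h at 37 °C | Detection: Luminescence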
STAT1 activator: STAT1 signaling activators, primary screen, cell-based, HTS, luciferase reporter. NIH 3T3 STAT1-luciferase reporter, IFN-gamma, luminescence; 100% = IFN-gamma alone, no compound. activation (% of control), % at 5.5 µM. 2.6% of 200,000 active;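 active means activation above the screen-wide mean activation plus 3 SD, cut at about 130% in these data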;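 further: raw ratio to IFN-gamma control signal so 100% means no change and 0% no light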
* = called active by the depositor; / = no result shown.

SMILES	APP 5'UTR act	STAT3 inh	NF-kB expr up	STAT1 inh	STAT3 activator	STAT1 activator
O=C(Nc1ccccc1)c1cccn(Cc2ccccc2)c1=O	43.1	28.7	2.12	-33.8	76.9	131.7*
COc1ccc(/C=C2/C(=O)NC(=O)N(Cc3ccco3)C2=O)cc1	4.5	2.0	1.02	3.8	102.9	95.2
Cc1cc(C=C2C(=O)NC(=S)NC2=O)c(C)n1C1CCCC1	22.0	-10.7	1.55	-41.1	112.3	135.6*
COc1ccc2c(c1)CC1(CN2C)C(=O)NC(=O)N(c2ccc(C)cc2)C1=O (stereo not drawn)	-1.7	-12.9	1.04	2.5	116.7	97.7
C[N+]12CCC(CC1)C(C(O)(c1ccccc1)c1cccs1)C2 (stereo not drawn)	-7.0	-6.6	4.14*	-3.8	107.6	103.4
COc1ccc(P2(=O)Nc3ccccc3N2)cc1	171.4*	4.8	1.14	-27.5	102.1	125.1
COc1ccc2nc(NC3=NCCN3)sc2c1	56.1	15.5	3.04	-45.0	89.8	139.8*
CN(C)c1ccc(C(=O)c2ccc(N(C)C)cc2)cc1	/	-17.1	2.62	-35.8	114.4	134.3*
O=c1[nH]c(=O)n(Cc2ccco2)c(O)c1C=NCCCn1ccnc1	-16.8	-12.3	1.57	-7.6	110.3	107.7
C=CCN1C(=O)/C(=C\c2ccc(N3CCOCC3)o2)C(=O)NC1=S	-1.9	21.8	1.26	5.0	84.5	95.6
CC1CCC[C@H](O)CCCCCc2cc(O)cc(O)c2C(=O)O1 (stereo partly drawn)	-4.0	15.3	1.04	4.4	88.5	96.0
Nc1ccc2c(c1)oc1ccccc12	26.6	1.5	1.26	-17.7	99.1	116.1
Clc1ccccc1Nc1ncnc(-n2cccc2)n1	93.5	-16.6	2.05	-39.5	118.6	135.5*
Cc1ccc2cc(C=C(C#N)C#N)c(Cl)nc2c1	/	-10.2	1.28	-6.7	109.0	105.9
C[C@H]1CCC[C@H](O)CCCCCc2cc(O)cc(O)c2C(=O)O1	-0.3	28.4	1.07	1.5	77.1	98.6
C=CCN(CC#CCOc1ccccc1OC)CC=C	5.2	9.5	/	9.3	96.9	91.8
CN1/C(=C\C=C\C2=[N+](C)c3ccc4ccccc4c3C2(C)C)C(C)(C)c2ccccc21	-94.9	103.1*	0.16	72.0*	20.0	35.7
Cc1ccc(C2N(c3cc(C)on3)C(=O)C3CCCN32)cc1 (stereo not drawn)	9.2	13.2	1.21	-4.4	95.0	104.0
CNc1cc(Cl)c2nonc2c1[N+](=O)[O-]	-84.5	-9.0	0.91	-49.5	111.7	141.3*
COc1ccc(-c2nc3ccccc3c(=O)n2-c2ccc(OC)cc2)cc1	10.1	2.8	0.91	7.5	100.6	91.2
Cc1cc(C)cc(N2C(=O)NC(=O)/C(=C/c3cccn3-c3ccc(Cl)cc3)C2=O)c1	-17.8	-2.1	1	15.7	105.0	85.8
COc1ccccc1Cn1c(SCC#N)nc2cc(C(=O)N3CCC4(CC3)OCCO4)ccc2c1=O	-14.5	-12.0	0.44	3.4	116.5	95.0
CN(C)c1cccc2c(C#N)ccc(N(C)C)c12	17.5	0.3	0.95	-6.9	100.9	105.0
COc1ccc(Cl)cc1C(=O)C1CCCN(Cc2cnc(C)s2)C1 (stereo not drawn)	-8.8	7.0	0.86	3.1	97.8	95.9
Cc1ccc2nc(N3CCN(C)CC3)[nH]c2c1	15.4	-14.9	1.85	-36.2	116.9	133.3*
SMILES	APP 5'UTR act	STAT3 inh	NF-kB expr up	STAT1 inh	STAT3 activator	STAT1 activator
Nc1ccccc1C(=O)OCc1ccc([N+](=O)[O-])cc1	8.8	17.5	1.98	-37.9	86.8	136.3*
CNC(=O)Oc1ccc(-c2cn3cc(C)ccc3n2)cc1	48.8	106.1*	4.98*	81.9*	12.4	28.1
COC(=O)C(O)(c1ccc(NC(=S)NC(=O)c2ccccc2)cc1)C(F)(F)F (stereo not drawn)	4.7	10.7	0.97	-10.3	95.2	109.2
Nc1c2c(nc3sc4c(c13)CCCC4)CCCCC2	55.6	15.5	3.8*	-26.8	92.0	124.2
CN1C(=O)/C(=C\c2ccc(N3CCCCC3)o2)C(=O)NC1=S	13.6	10.3	2.24	-42.0	98.9	132.8*
COc1ccc(NP(=O)(Nc2ccc(OC)cc2)Oc2ccccc2)cc1	10.2	-2.8	1.07	-1.5	107.5	101.4
CC(C)c1oc(=O)cc2c1[C@@H](O)[C@H]1OC(=O)[C@@]3(C)CC[C@@H](O)[C@@]2(C)C13 (stereo partly drawn)	22.4	-5.2	3.31*	13.4	102.0	87.8
Cc1cccc(N2C(=O)NC(=O)/C(=C\c3cccn3-c3ccc(Cl)cc3)C2=O)c1	-2.6	-13.3	1	34.2*	110.9	68.8
O=C(CNC1CCCC1)Nc1ccc(N2CCCCCC2)cc1	6.2	1.9	1.1	-11.2	100.4	109.8
CC(C)c1oc(=O)cc2c1[C@@H](O)[C@H]1OC(=O)[C@@]3(C)C[C@@H](O)[C@@H](O)[C@@]2(C)C13 (stereo partly drawn)	16.9	23.3	6.99*	19.5	78.2	82.3
O=C(COc1ccc(Br)cc1)N1CCN(Cc2c[nH]c3ccccc23)CC1	-0.5	-31.0	0.7	6.9	134.7*	93.6
O=C(COc1ccc2ccccc2c1)N1CCN(Cc2c[nH]c3ccccc23)CC1	22.3	-8.6	1.36	-6.5	112.2	105.9
CC1CCC/C=C/C2CC(O)CC2C(O)/C=C/C(=O)O1 (stereo not drawn)	-94.4	89.0*	0.46	52.9*	26.2	52.1
Cc1nc2c(=O)n(C)c(=O)nc-2n(C)n1	-5.6	106.7*	1.71	91.9*	13.6	14.7
CN1OC[C@@H]2COc3ccc4ccccc4c3[C@@H]21	-9.3	2.9	1.17	-6.6	98.8	105.1
O/N=C/c1c[nH]c2ccccc12	-4.5	-27.2	1.13	2.0	126.7	98.2
O=C(c1cc(-c2ccccc2)on1)N1CCC2(CC1)OCCO2	49.6	1.4	5.25*	-40.1	107.4	137.2*
COc1ccc(OC)c(N2Cc3ccccc3C2=N)c1	1.4	7.2	1.32	9.3	101.9	91.6
C[C@H]1CCC/C=C/C2C[C@H](O)CC2[C@H](O)/C=C/C(=O)O1 (stereo partly drawn)	-91.4	93.3*	0.52	45.7*	19.5	58.5

Bioassay records as filed in PubChem BioAssay.
